Calls of active or inactive are those of the source. No cut-off for these calls is given here.
Experiments:
[1] = Drug uptake in mouse brain at 20 mg/kg, po via gavage by HPLC-MS/MS analysis; assay type: ADME, organism-based; conditions: in vivo, read-out: Drug uptake
[2] = Cytotoxicity against human SH-SY5Y cells assessed as cell survival at 100 uM after 24 hrs by MTT assay relative to control; assay type: cell-based; conditions: read-out: Survival
Outline: (§1)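 SH-SY5Y human neuroblastoma cells seeded at 5 × 10⁴ cells/mL, incubated 24 h at 37 °C, then exposed to compounds at final concentrations of […] for 24 h. MTT added for a further 4 h at 37 °C. Absorbance read at 570 nm and reported as percent viability. Five parallel samples per condition.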

Rattus norvegicus [3] = test: In vivo neurogenic activity in Sprague-Dawley rat neural progenitor cells at 2.2 mg/kg, ip qd pretreated for 28 days followed by BrdU addition at 2 hrs interval for twice on day 29 measured after 24 hrs by BrdU incorporation assay; assay type: functional, organism-based
Outline: (§2)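 Male SD rats aged 10 weeks, acclimatized 7 days (11 weeks old at start), dosed ip once daily for 28 days with compound in soybean oil containing 10% ethanol; vehicle group received 10% ethanol in oil. On day 29, BrdU in saline given twice at 100 mg/kg, 2 h apart. Rats sacrificed 24 h after the last BrdU. BrdU+ cells in SGZ-GCL counted by DAB immunostaining of 30 µm cryosections; n = 8; mean ± SEM.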

[4] = Cytotoxicity against human SH-SY5Y cells assessed as cell survival at 1000 uM after 24 hrs by MTT assay relative to control; assay type: cell-based; conditions: read-out: Survival; outline: as §1
[5] = Cytotoxicity against human SH-SY5Y cells assessed as cell survival at 500 uM after 24 hrs by MTT assay relative to control; assay type: cell-based; conditions: read-out: Survival; outline: as §1
Rattus norvegicus [6] = test: In vivo neurogenic activity in Sprague-Dawley rat neural progenitor cells at 0.5 to 4 mg/kg, ip qd pretreated for 28 days followed by BrdU addition at 2 hrs interval for twice on day 29 measured after 24 hrs by BrdU incorporation assay; assay type: functional, organism-based
Outline: (§3)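 Eleven-week-old SD male rats were dosed ip daily for 28 days in soybean oil with 10% ethanol, against a vehicle control. On day 29 BrdU 100 mg/kg was given twice, 2 h apart, and rats were sacrificed 24 h later. Sections were treated with HCl denaturation, BrdU antibody at 1:500 at 4 °C overnight and DAB detection. BrdU+ cells in the SGZ-GCL were counted, mean ± SEM, n = 8.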

Rattus norvegicus [7] = test: In vivo neurogenic activity in Sprague-Dawley rat neural progenitor cells at 4 mg/kg, ip qd pretreated for 28 days followed by BrdU addition at 2 hrs interval for twice on day 29 measured after 24 hrs by BrdU incorporation assay relative to control; assay type: functional; outline: as §2
Rattus norvegicus [8] = test: Downregulation of ERK phosphorylation in Sprague-Dawley rat adult hippocampus at 2.2 to 4 mg/kg, ip qd preincubated for 28 days followed by BrdU addition at 2 hrs interval for twice on day 29 measured at 24 hrs post BrdU pulse by immunoblot assay; assay type: functional, organism-based; conditions: in the assay text read “Upregulation” for “Downregulation”
Outline: (§4)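 Male SD rats (received at 10 weeks, acclimatized 7 days) were dosed ip once daily for 28 days. The compounds were given in soybean oil with 10% ethanol, and the vehicle group received 10% ethanol in oil. BrdU was given 100 mg/kg twice, 2 h apart, on day 29. Hippocampal tissue was taken 24 h or 28 days later. Lysates were made in RIPA with protease inhibitors and run on 12% SDS-PAGE. Akt, pAkt, ERK1/2 and pERK1/2 were immunoblotted and read by densitometry against GAPDH, normalized to vehicle = 1.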

Rattus norvegicus [9] = test: In vivo neurogenic activity in Sprague-Dawley rat neural progenitor cells at 2 mg/kg, ip qd preincubated for 28 days followed by BrdU addition at 2 hrs interval for twice on day 29 measured at 28 days post BrdU pulse by BrdU double staining based assay relative to control; assay type: functional
Outline: (§5)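 SD male rats, 11 weeks old, were given compound ip daily for 28 days in 10% ethanol/soybean oil. On day 29 they received BrdU 100 mg/kg ip twice, 2 h apart, and were perfused 28 days after the last BrdU. Fixed 30 µm cryosections were co-stained for BrdU and NeuN by fluorescence. BrdU+ cells and the BrdU+NeuN+/BrdU+ fraction were counted against vehicle, mean ± SEM, n = 8.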

Rattus norvegicus [10] = test: (§6) In vivo neurogenic activity in Sprague-Dawley rat neural progenitor cells assessed as differentiation of new born NPCs to mature functional neurons at 20 mg/kg, ip qd preincubated for 28 days followed by BrdU addition at 2 hrs interval for twice on day 29 measured at 28 days post BrdU pulse by NeuN/BrdU double staining based assay relative to control; outline: as §5
Rattus norvegicus [11] = test: Effect on ERK expression in Sprague-Dawley rat adult hippocampus at 2.2 to 4 mg/kg, ip qd preincubated for 28 days followed by BrdU addition at 2 hrs interval for twice on day 29 measured at 24 hrs post BrdU pulse by immunoblot assay; assay type: functional, organism-based; outline: as §4
Rattus norvegicus [12] = test: Effect on ERK expression in Sprague-Dawley rat adult hippocampus at 2 to 20 mg/kg, ip qd preincubated for 28 days followed by BrdU addition at 2 hrs interval for twice on day 29 measured at 28 days post BrdU pulse by immunoblot assay; assay type: functional, organism-based; outline: as §4
Rattus norvegicus [13] = test: Effect on AKT expression in Sprague-Dawley rat adult hippocampus at 2 to 20 mg/kg, ip qd preincubated for 28 days followed by BrdU addition at 2 hrs interval for twice on day 29 measured at 28 days post BrdU pulse by immunoblot assay; assay type: functional, organism-based; outline: as §4
Rattus norvegicus [14] = test: as §6, with “4” for “20”; outline: as §5
Rattus norvegicus [15] = test: Downregulation of ERK phosphorylation in Sprague-Dawley rat adult hippocampus at 2 to 20 mg/kg, ip qd preincubated for 28 days followed by BrdU addition at 2 hrs interval for twice on day 29 measured at 28 days post BrdU pulse by immunoblot assay; assay type: functional, organism-based; outline: as §4
Rattus norvegicus [16] = test: Downregulation of AKT phosphorylation in Sprague-Dawley rat adult hippocampus at 2.2 to 4 mg/kg, ip qd preincubated for 28 days followed by BrdU addition at 2 hrs interval for twice on day 29 measured at 24 hrs post BrdU pulse by immunoblot assay; assay type: functional, organism-based; conditions: in the assay text read “Upregulation” for “Downregulation”; outline: as §4
Rattus norvegicus [17] = test: Effect on AKT expression in Sprague-Dawley rat adult hippocampus at 2.2 to 4 mg/kg, ip qd preincubated for 28 days followed by BrdU addition at 2 hrs interval for twice on day 29 measured at 24 hrs post BrdU pulse by immunoblot assay; assay type: functional, organism-based; outline: as §4
Rattus norvegicus [18] = test: as §6, with “2” for “20”; outline: as §5
Rattus norvegicus [19] = test: Downregulation of AKT phosphorylation in Sprague-Dawley rat adult hippocampus at 2 to 20 mg/kg, ip qd preincubated for 28 days followed by BrdU addition at 2 hrs interval for twice on day 29 measured at 28 days post BrdU pulse by immunoblot assay; assay type: functional, organism-based; outline: as §4
Rattus norvegicus [20] = test: In vivo neurogenic activity in Sprague-Dawley rat neural progenitor cells at 0.5 mg/kg, ip qd pretreated for 28 days followed by BrdU addition at 2 hrs interval for twice on day 29 measured after 24 hrs by BrdU incorporation assay; assay type: functional, organism-based; outline: as §3
Rattus norvegicus [21] = test: Effect on ERK expression in Sprague-Dawley rat adult hippocampus at 0.5 to 4 mg/kg, ip qd preincubated for 28 days followed by BrdU addition at 2 hrs interval for twice on day 29 measured at 24 hrs post BrdU pulse by immunoblot assay; assay type: functional, organism-based; outline: as §4
Rattus norvegicus [22] = test: Downregulation of AKT phosphorylation in Sprague-Dawley rat adult hippocampus at 0.5 to 4 mg/kg, ip qd preincubated for 28 days followed by BrdU addition at 2 hrs interval for twice on day 29 measured at 24 hrs post BrdU pulse by immunoblot assay; assay type: functional, organism-based; conditions: in the assay text read “Upregulation” for “Downregulation”; outline: as §4
Rattus norvegicus [23] = test: Effect on AKT expression in Sprague-Dawley rat adult hippocampus at 0.05 to 0.5 mg/kg, ip qd preincubated for 28 days followed by BrdU addition at 2 hrs interval for twice on day 29 measured at 28 days post BrdU pulse by immunoblot assay; assay type: functional, organism-based; outline: as §4
Rattus norvegicus [24] = test: In vivo neurogenic activity in Sprague-Dawley rat adult hippocampal at 0.05 mg/kg, ip qd preincubated for 28 days followed by BrdU addition at 2 hrs interval for twice at day 29 measured at 28 days post last dose by NeuN/BrdU double staining based immunohistochemistry assay relative to control; assay type: functional; outline: as §5
Rattus norvegicus [25] = test: Downregulation of ERK phosphorylation in Sprague-Dawley rat adult hippocampus at 0.5 to 4 mg/kg, ip qd preincubated for 28 days followed by BrdU addition at 2 hrs interval for twice on day 29 measured at 24 hrs post BrdU pulse by immunoblot assay; assay type: functional, organism-based; conditions: in the assay text read “Upregulation” for “Downregulation”; outline: as §4
Rattus norvegicus [26] = test: In vivo neurogenic activity in Sprague-Dawley rat adult hippocampal at 0.5 mg/kg, ip qd preincubated for 28 days followed by BrdU addition at 2 hrs interval for twice at day 29 measured at 28 days post last dose by NeuN/BrdU double staining based immunohistochemistry assay relative to control; assay type: functional; outline: as §5
Rattus norvegicus [27] = test: Downregulation of ERK phosphorylation in Sprague-Dawley rat adult hippocampus at 0.05 to 0.5 mg/kg, ip qd preincubated for 28 days followed by BrdU addition at 2 hrs interval for twice on day 29 measured at 28 days post BrdU pulse by immunoblot assay; assay type: functional, organism-based; outline: as §4
Rattus norvegicus [28] = test: Downregulation of AKT phosphorylation in Sprague-Dawley rat adult hippocampus at 0.05 to 0.5 mg/kg, ip qd preincubated for 28 days followed by BrdU addition at 2 hrs interval for twice on day 29 measured at 28 days post BrdU pulse by immunoblot assay; assay type: functional, organism-based; outline: as §4
Rattus norvegicus [29] = test: Effect on AKT expression in Sprague-Dawley rat adult hippocampus at 0.5 to 4 mg/kg, ip qd preincubated for 28 days followed by BrdU addition at 2 hrs interval for twice on day 29 measured at 24 hrs post BrdU pulse by immunoblot assay; assay type: functional, organism-based; outline: as §4
Rattus norvegicus [30] = test: Effect on ERK expression in Sprague-Dawley rat adult hippocampus at 0.05 to 0.5 mg/kg, ip qd preincubated for 28 days followed by BrdU addition at 2 hrs interval for twice on day 29 measured at 28 days post BrdU pulse by immunoblot assay; assay type: functional, organism-based; outline: as §4

SMILES | viability at 24 h, 100 µM [2] | Activity (Rattus norvegicus [3]) | viability at 24 h, 1000 µM [4] | viability at 24 h, 500 µM [5] | other results
COc1cccc(NCC(F)Cn2c3ccc(Br)cc3c3cc(Br)ccc32)c1 (stereo not given) | – | – | – | – | concentration [1]: 900 nM
COc1ccc(C#Cc2ccc3c(c2)OCO3)cc1 | 75.9% | inactive | 63.8% | 69.1% | –
CCC(=O)Nc1ccc(/C=C/c2ccc3c(c2)OCO3)cc1 | 85.9% | Active | 61.5% | 80.6% | –
CC(C)C(=O)Nc1ccc(/C=C/c2ccc3c(c2)OCO3)cc1 | 50.9% | – | 42% | 48.4% | Activity (Rattus norvegicus [6]): Active; fold change (FC) (Rattus norvegicus [7]): 2.2 - 3.5
O=C(Nc1ccc(/C=C/c2ccc3c(c2)OCO3)cc1)C1CC1 | 98.9% | – | 85.3% | 97.3% | Activity (Rattus norvegicus [6]): Active; fold change (FC) (Rattus norvegicus [7]): 2.2 - 3.5
COc1ccc(/C=C/c2ccc(NC(C)=O)cc2)cc1OC | 68% | inactive | 31.3% | 56.5% | –
CC(=O)Nc1ccc(CCc2ccc3c(c2)OCO3)cc1 | 90.3% | inactive | 68.8% | 79.4% | –
CC(=O)Nc1ccc(/C=C/c2ccc3c(c2)OCO3)cc1 | 97% | Active | 80.4% | 91.9% | Activity (Rattus norvegicus [8]): Active; fold change (FC) (Rattus norvegicus [9]): 4.2; fold change (FC) (Rattus norvegicus [10]): 2.3; Activity (Rattus norvegicus [11]): Active; Activity (Rattus norvegicus [12]): Active; Activity (Rattus norvegicus [13]): Active; fold change (FC) (Rattus norvegicus [14]): 3.1; Activity (Rattus norvegicus [15]): Active; Activity (Rattus norvegicus [7]): Active; Activity (Rattus norvegicus [16]): Active; Activity (Rattus norvegicus [17]): Active; fold change (FC) (Rattus norvegicus [18]): 4.6; Activity (Rattus norvegicus [19]): Active
Oc1ccc(/C=C/c2ccc3c(c2)OCO3)cc1 | 39.5% | inactive | 14.4% | 20.1% | –
CC(=O)Oc1ccc(/C=C/c2ccc3c(c2)OCO3)cc1 | 84.5% | inactive | 17.8% | 21.3% | –
COc1cc(/C=C/c2ccc(OC(C)=O)cc2)cc(OC)c1 | 6.48% | – | 6.75% | 13.9% | Activity (Rattus norvegicus [20]): inactive; Activity (Rattus norvegicus [7]): Active
COc1ccc(/C=C/c2ccc(NC(C)=O)cc2)cc1 | 70% | inactive | 40.7% | 52.2% | –
O=C(Nc1ccc(/C=C/c2ccc3c(c2)OCO3)cc1)c1ccccc1 | 98.6% | – | 85% | 99.3% | Activity (Rattus norvegicus [21]): Active; Activity (Rattus norvegicus [22]): Active; Activity (Rattus norvegicus [6]): Active; Activity (Rattus norvegicus [23]): Active; fold change (FC) (Rattus norvegicus [24]): 1.6; Activity (Rattus norvegicus [25]): Active; fold change (FC) (Rattus norvegicus [26]): 3.2; Activity (Rattus norvegicus [27]): Active; Activity (Rattus norvegicus [28]): Active; fold change (FC) (Rattus norvegicus [7]): 2.2 - 3.5; Activity (Rattus norvegicus [29]): Active; Activity (Rattus norvegicus [30]): Active
CS(=O)(=O)Nc1ccc(/C=C/c2ccc3c(c2)OCO3)cc1 | 72.5% | – | 62.3% | 68.9% | Activity (Rattus norvegicus [6]): Active; fold change (FC) (Rattus norvegicus [7]): 2.2 - 3.5
CC(=O)Nc1cccc(C#Cc2ccc3c(c2)OCO3)c1 | 70.6% | inactive | 55.3% | 62.9% | –

— ChEMBL document CHEMBL4138103, “Discovery of efficient stimulators for adult hippocampal neurogenesis based on scaffolds in dragon's blood” (Eur J Med Chem, 2017)
